# Active and inactive are the calls of the source. No cut-off for these calls is given here.
# Tests used:
# Homo sapiens [1] = species on record: Homo sapiens; test: Induction of autophagy in multidrug resistant human A549RT-eto cells assessed as increase in beclin-1 protein level at 20 ug/ml incubated for 24 hrs in presence of pan-caspase inhibitor Z-VAD by immunoblot; assay type: functional
# Outline: (§1)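 A549RT-eto cells given 20 µg/ml alone, Z-VAD (20 µM) alone, or both for 24 h; MTT viability, mean of at least three experiments; lysates on 12% SDS-PAGE immunoblotted for cleaved PARP, beclin-1, LC3B and Atg5.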
# [2] = Induction of cell death in multidrug resistant human A549RT-eto cells assessed as cell survival at 20 ug/ml incubated for 24 hrs in absence of pan-caspase inhibitor Z-VAD by light microscopy; assay type: functional; details: read-out: Survival
# Outline: (§2)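 Etoposide-resistant A549RT-eto cells exposed for 24 h to XanX 20 µg/ml, pan-caspase inhibitor Z-VAD 20 µM, or both combined. Morphology inspected by light microscope. Viability read by MTT assay as percentage relative to control. Values are the mean of at least three experiments.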
# Homo sapiens [3] = species on record: Homo sapiens; test: Induction of apoptosis in multidrug resistant human A549RT-eto cells assessed as increase in PARP cleavage at 10 to 20 ug/ml incubated for 12 hrs by Western blot method; assay type: functional
# Outline: (§3)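 A549RT-eto cells treated at 10 and 20 µg/ml, lysed at 12 h; lysates resolved on 12% SDS-PAGE; immunoblot for pro-caspase 8 and PARP cleavage.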
# Homo sapiens [4] = species on record: Homo sapiens; test: Induction of cell death in multidrug resistant human A549RT-eto cells at 20 ug/ml incubated for 24 hrs in presence of beclin-1 siRNA by light microscopy; assay type: functional
# Outline: (§4)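 A549RT-eto cells transfected with control or beclin-1 siRNA (100 nM), then given 0 or 20 µg/ml for 24 h; viability by light microscopy and MTT as percent relative viability, mean of three experiments; lysates on 12% SDS-PAGE immunoblotted for PARP cleavage, beclin-1 and LC3.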
# [5] = Induction of cell death in multidrug resistant human A549RT-eto cells at 20 ug/ml incubated for 24 hrs in presence of HDAC4 siRNA by MTT assay; assay type: functional
# Outline: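 A549RT-eto cells transfected with control or HDAC4 siRNA (100 nM), then exposed to XanX 20 µg/ml for 24 h. Morphology checked by light microscope. Viability by MTT assay as percentage relative viability, mean of three experiments.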
# Homo sapiens [6] = species on record: Homo sapiens; test: Induction of autophagy in multidrug resistant human A549RT-eto cells assessed as increase in vacuoles formation at 7.5 to 20 ug/ml by light microscopy
# Homo sapiens [7] = species on record: Homo sapiens; test: Induction of apoptosis in multidrug resistant human A549RT-eto cells assessed as reduction in pro-caspse-9 protein expression at 10 to 20 ug/ml incubated for 12 hrs by Western blot method; assay type: functional
# Homo sapiens [8] = species on record: Homo sapiens; test: Induction of cell death in multidrug resistant human A549RT-eto cells incubated for 72 hrs by light microscopy; assay type: functional
# Outline: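 A549RT-eto cells given 0, 1.56, 3.13, 6.25, 12.5 or 25 µg/ml for 72 h; morphology and viability judged under light microscope.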
# Homo sapiens [9] = species on record: Homo sapiens; test: Induction of autophagy in multidrug resistant human A549RT-eto cells assessed as increase in beclin-1 protein level at 7.5 to 20 ug/ml incubated for 12 hrs by immunoblot
# Homo sapiens [10] = species on record: Homo sapiens; test: Reduction in HDAC4 protein expression in multidrug resistant human A549RT-eto cells at 20 ug/ml incubated for 24 hrs by immunoblot; assay type: functional
# Outline: (§5)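 A549 and A549RT-eto cells treated with 20 µg/ml for 24 h; lysates resolved on 8% SDS-PAGE; immunoblot for HDAC4, P-gp and PARP cleavage.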
# [11] = Induction of cell death in multidrug resistant human A549RT-eto cells assessed as cell survival at 20 ug/ml incubated for 24 hrs in presence of pan-caspase inhibitor Z-VAD by light microscopy (reference value: 30%); assay type: functional; details: read-out: Survival; outline: as §2
# [12] = Induction of cell death in multidrug resistant human A549RT-eto cells assessed as cell survival at 20 ug/ml incubated for 24 hrs in absence of pan-caspase inhibitor Z-VAD by MTT assay; assay type: functional; details: read-out: Survival; outline: as §2
# Homo sapiens [13] = species on record: Homo sapiens; test: Induction of autophagy in multidrug resistant human A549RT-eto cells assessed as reduction in mTOR phosphorylation at 7.5 to 20 ug/ml incubated for 12 hrs by immunoblot
# Homo sapiens [14] = species on record: Homo sapiens; test: Reduction in P-gp protein expression in multidrug resistant human A549RT-eto cells at 20 ug/ml incubated for 24 hrs by immunoblot; assay type: functional; outline: as §5
# [15] = Induction of cell death in multidrug resistant human A549RT-eto cells assessed as cell survival at 20 ug/ml incubated for 24 hrs in presence of pan-caspase inhibitor Z-VAD by MTT assay (reference value: 30%); assay type: functional; details: read-out: Survival; outline: as §2
# [16] = Cytotoxicity in multidrug resistant human A549RT-eto cells incubated for 72 hrs by MTT assay; assay type: functional, cell-based
# Outline: (§6)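 Parental A549 and etoposide-resistant A549RT-eto cells exposed 72 h to two-fold serial dilutions, 25 to 1.56 µg/ml; viability by MTT; IC50 derived from dose-response; mean of triplicates with standard deviation.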
# Homo sapiens [17] = species on record: Homo sapiens; test: Induction of apoptosis in multidrug resistant human A549RT-eto cells assessed as increase in PARP cleavage at 20 ug/ml incubated for 24 hrs in presence of pan-caspase inhibitor Z-VAD by Western blot method; assay type: functional; outline: as §1
# Homo sapiens [18] = species on record: Homo sapiens; test: Induction of autophagy in multidrug resistant human A549RT-eto cells assessed as increase in LC3-I to LC3-II conversion at 20 ug/ml incubated for 24 hrs in presence of pan-caspase inhibitor Z-VAD by immunoblot; assay type: functional; outline: as §1
# Homo sapiens [19] = species on record: Homo sapiens; test: Cytotoxicity in multidrug resistant human A549RT-eto cells assessed as reduction in cell survival at 20 ug/ml incubated for 24 hrs by MTT assay; assay type: functional, cell-based
# Outline: (§7)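 A549RT-eto cells held at fixed 20 µg/ml and sampled at several exposure times (0, 6, 12, 24 h); survival scored.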
# Homo sapiens [20] = species on record: Homo sapiens; test: Induction of apoptosis in multidrug resistant human A549RT-eto cells assessed as increase in PARP cleavage at 20 ug/ml incubated for 24 hrs in presence of HDAC4 siRNA by Western blot method; assay type: functional
# Homo sapiens [21] = species on record: Homo sapiens; test: Induction of cell death in multidrug resistant human A549RT-eto cells at 20 ug/ml incubated for 24 hrs in presence of beclin-1 siRNA by MTT assay; assay type: functional; outline: as §4
# Homo sapiens [22] = species on record: Homo sapiens; test: Induction of autophagy in multidrug resistant human A549RT-eto cells assessed as increase in LC3-I to LC3-II conversion at 20 ug/ml incubated for 24 hrs by immunoblot; assay type: functional
# Homo sapiens [23] = species on record: Homo sapiens; test: Cytotoxicity in multidrug resistant human A549RT-eto cells assessed as reduction in cell survival at; assay type: functional, cell-based
# Homo sapiens [24] = species on record: Homo sapiens; test: Cytotoxicity in multidrug resistant human A549RT-eto cells assessed as reduction in cell survival at 20 ug/ml incubated for 12 hrs by MTT assay; assay type: functional, cell-based; outline: as §7
# Homo sapiens [25] = species on record: Homo sapiens; test: Induction of autophagy in multidrug resistant human A549RT-eto cells assessed as increase in beclin-1 protein level at 20 ug/ml incubated for 24 hrs in presence of HDAC4 siRNA by immunoblot; assay type: functional
# Outline: (§8)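 A549RT-eto cells transfected with control or HDAC4 siRNA (100 nM), then 20 µg/ml for 24 h; MTT viability, mean of three experiments; lysates on 12% SDS-PAGE immunoblotted for HDAC4, beclin-1 and LC3-I cleavage.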
# Homo sapiens [26] = species on record: Homo sapiens; test: Induction of cell death in multidrug resistant human A549RT-eto cells incubated for 72 hrs by MTT assay; assay type: functional; outline: as §6
# Homo sapiens [27] = species on record: Homo sapiens; test: Induction of apoptosis in multidrug resistant human A549RT-eto cells assessed as reduction in pro-caspse-8 protein expression at 10 to 20 ug/ml incubated for 12 hrs by Western blot method; assay type: functional; outline: as §3
# A549 = test: Cytotoxicity in human A549 cells incubated for 72 hrs by MTT assay; assay type: functional, cell-based; details: A549, 72 h; outline: as §6
# Homo sapiens [28] = species on record: Homo sapiens; test: Induction of autophagy in multidrug resistant human A549RT-eto cells assessed as increase in GFP-LC3-II puncta at 7.5 to 20 ug/ml incubated for 24 hrs by fluorescence microscopy; assay type: functional
# Homo sapiens [29] = species on record: Homo sapiens; test: Induction of autophagy in multidrug resistant human A549RT-eto cells assessed as increase in LC3-I to LC3-II conversion at 7.5 to 20 ug/ml incubated for 12 hrs by immunoblot
# Homo sapiens [30] = species on record: Homo sapiens; test: Induction of autophagy in multidrug resistant human A549RT-eto cells assessed as increase in LC3-I to LC3-II conversion at 20 ug/ml incubated for 24 hrs in presence of HDAC4 siRNA by immunoblot; assay type: functional; outline: as §8
# Homo sapiens [31] = species on record: Homo sapiens; test: Induction of autophagy in multidrug resistant human A549RT-eto cells assessed as increase in LC3-I to LC3-II conversion at 20 ug/ml incubated for 24 hrs in presence of beclin-1 siRNA by immunoblot; assay type: functional; outline: as §4
# [32] = Induction of cell death in multidrug resistant human A549RT-eto cells at 20 ug/ml incubated for 24 hrs by MTT assay; assay type: functional
# Homo sapiens [33] = species on record: Homo sapiens; test: Induction of apoptosis in multidrug resistant human A549RT-eto cells assessed as increase in PARP cleavage at 20 ug/ml incubated for 24 hrs in presence of beclin-1 siRNA by Western blot method; assay type: functional; outline: as §4
# Homo sapiens [34] = species on record: Homo sapiens; test: Induction of autophagy in multidrug resistant human A549RT-eto cells assessed as increase in beclin-1 protein level at 20 ug/ml incubated for 24 hrs by immunoblot; assay type: functional
smiles,measurement,setting,value
CC(C)=CCc1c2c(c3oc4c(O)c(O)ccc4c(=O)c3c1O)C(C)(C)C(C)O2 (stereo not given),Activity,Homo sapiens [1],Active
same,viability at 20 µg/mL,[2],30%
same,Activity,Homo sapiens [3],Active
same,Activity,Homo sapiens [4],inactive
same,Activity,[5],80%
same,Activity,Homo sapiens [6],Active
same,Activity,Homo sapiens [7],Active
same,Activity,Homo sapiens [8],Dose-dependent effect
same,Activity,Homo sapiens [9],Active
same,Activity,Homo sapiens [10],Active
same,viability at 20 µg/mL,[11],85%
same,viability at 20 µg/mL,[12],30%
same,Activity,Homo sapiens [13],Active
same,Activity,Homo sapiens [14],Active
same,viability at 20 µg/mL,[15],85%
same,IC50,[16],4.65 µg/mL
same,Activity,Homo sapiens [17],inactive
same,Activity,Homo sapiens [18],Active
same,Activity,Homo sapiens [19],Active
same,Activity,Homo sapiens [20],Active
same,Activity,Homo sapiens [21],inactive
same,Activity,Homo sapiens [22],Active
same,Activity,Homo sapiens [23],inactive
same,Activity,Homo sapiens [24],inactive
same,Activity,Homo sapiens [25],Active
same,Activity,Homo sapiens [26],Dose-dependent effect
same,Activity,Homo sapiens [27],Active
same,IC50,A549,2.56 µg/mL
same,Activity,Homo sapiens [28],Active
same,Activity,Homo sapiens [29],Active
same,Activity,Homo sapiens [30],Active
same,Activity,Homo sapiens [31],inactive
same,Activity,[32],60%
same,Activity,Homo sapiens [33],Active
same,Activity,Homo sapiens [34],Active
